Experimental findings from ChEMBL document CHEMBL1150163, “Steroidal glycosides from the leaves of Cestrum nocturnum” (2002) are described below.

Values after ≈ are worked out from the molar mass of the structure shown.

The subject of this experiment is HSC-2. As to the kind of experiment: Cytotoxicity against human HSC2 cells after 24 hrs by MTT assay. The format is functional. To be noted: HSC-2, 24 h, read-out: LD50 (the source's name). A digest of the protocol:
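HSC-2 oral squamous carcinoma cells grown as monolayers in DMEM with 10% heat-inactivated FBS, 37 °C, 5% CO2. Seeded at 6 × 10^3 cells/well, incubated 24 h, washed, then exposed to compounds for 24 h. MTT (0.2 mg/mL) for 4 h, DMSO lysis, absorbance at 540 nm. LD50 (50% reduction in viable cells) read from dose-response curve.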
Background: Formazan colour is commonly taken as a measure of viable cells.
Turning to `CC(=O)C1=CC[C@H]2[C@@H]3CC=C4C[C@@H](O[C@@H]5O[C@H](CO)[C@H](O[C@@H]6O[C@H](CO)[C@@H](O)[C@H](O[C@@H]7OC[C@@H](O)[C@H](O)[C@H]7O)[C@H]6O[C@@H]6O[C@H](CO)[C@@H](O)[C@H](O[C@@H]7O[C@H](CO)[C@@H](O)[C@H](O)[C@H]7O)[C@H]6O)[C@H](O)[C@H]5O)[C@H](O)C[C@]4(C)[C@H]3CC[C@]12C`, the CC50 was 192 µg/mL (≈ 173 µM).

`CC(=O)[C@H]1[C@@H](OC(=O)CC[C@@H](C)CO[C@@H]2O[C@H](CO)[C@@H](O)[C@H](O)[C@H]2O)C[C@H]2[C@@H]3CC=C4C[C@@H](O[C@@H]5O[C@H](CO)[C@H](O[C@@H]6O[C@H](CO)[C@@H](O)[C@H](O[C@@H]7OC[C@@H](O)[C@H](O)[C@H]7O)[C@H]6O[C@@H]6O[C@H](CO)[C@@H](O)[C@H](O[C@@H]7O[C@H](CO)[C@@H](O)[C@H](O)[C@H]7O)[C@H]6O)[C@H](O)[C@H]5O)[C@H](O)C[C@]4(C)[C@H]3CC[C@@]21C`: the CC50 is over 300 µg/mL.

`C[C@@H]1CC[C@@]2(OC1)O[C@H]1C[C@H]3[C@@H]4CC=C5C[C@@H](O[C@@H]6O[C@H](CO)[C@H](O[C@@H]7O[C@H](CO)[C@@H](O)[C@H](O[C@@H]8OC[C@@H](O)[C@H](O)[C@H]8O)[C@H]7O[C@@H]7O[C@H](CO)[C@@H](O)[C@H](O[C@@H]8O[C@H](CO)[C@@H](O)[C@H](O)[C@H]8O)[C@H]7O)[C@H](O)[C@H]6O)[C@H](O)C[C@]5(C)[C@H]4CC[C@]3(C)[C@H]1[C@@H]2C`: the CC50 was determined as 2.7 µg/mL (≈ 2.23 µM).

For the compound `C[C@@H]1C(=O)O[C@H]2C[C@H]3[C@@H]4CC=C5C[C@@H](O[C@@H]6O[C@H](CO)[C@H](O[C@@H]7O[C@H](CO)[C@@H](O)[C@H](O[C@@H]8OC[C@@H](O)[C@H](O)[C@H]8O)[C@H]7O[C@@H]7O[C@H](CO)[C@@H](O)[C@H](O[C@@H]8O[C@H](CO)[C@@H](O)[C@H](O)[C@H]8O)[C@H]7O)[C@H](O)[C@H]6O)[C@H](O)C[C@]5(C)[C@H]4CC[C@]3(C)[C@H]21`, the CC50 is over 300 µg/mL.

Turning to `CO[C@]1(CC[C@@H](C)CO[C@@H]2O[C@H](CO)[C@@H](O)[C@H](O)[C@H]2O)O[C@H]2C[C@H]3[C@@H]4CC=C5C[C@@H](O[C@@H]6O[C@H](CO)[C@H](O[C@@H]7O[C@H](CO)[C@@H](O)[C@H](O[C@@H]8OC[C@@H](O)[C@H](O)[C@H]8O)[C@H]7O[C@@H]7O[C@H](CO)[C@@H](O)[C@H](O[C@@H]8O[C@H](CO)[C@@H](O)[C@H](O)[C@H]8O)[C@H]7O)[C@H](O)[C@H]6O)[C@H](O)C[C@]5(C)[C@H]4CC[C@]3(C)[C@H]2[C@@H]1C`, the CC50 came to 6.1 µg/mL (≈ 4.34 µM).

Regarding `CC1=C(CC[C@@H](C)CO[C@@H]2O[C@H](CO)[C@@H](O)[C@H](O)[C@H]2O)O[C@H]2C[C@H]3[C@@H]4CC=C5C[C@@H](O[C@@H]6O[C@H](CO)[C@H](O[C@@H]7O[C@H](CO)[C@@H](O)[C@H](O[C@@H]8OC[C@@H](O)[C@H](O)[C@H]8O)[C@H]7O[C@@H]7O[C@H](CO)[C@@H](O)[C@H](O[C@@H]8O[C@H](CO)[C@@H](O)[C@H](O)[C@H]8O)[C@H]7O)[C@H](O)[C@H]6O)[C@H](O)C[C@]5(C)[C@H]4CC[C@]3(C)[C@@H]12`, the CC50 is over 300 µg/mL.

For `C/C(C(=O)CC[C@@H](C)CO[C@@H]1O[C@H](CO)[C@@H](O)[C@H](O)[C@H]1O)=C1/C(=O)C[C@H]2[C@@H]3CC=C4C[C@@H](O[C@@H]5O[C@H](CO)[C@H](O[C@@H]6O[C@H](CO)[C@@H](O)[C@H](O[C@@H]7OC[C@@H](O)[C@H](O)[C@H]7O)[C@H]6O[C@@H]6O[C@H](CO)[C@@H](O)[C@H](O[C@@H]7O[C@H](CO)[C@@H](O)[C@H](O)[C@H]7O)[C@H]6O)[C@H](O)[C@H]5O)[C@H](O)C[C@]4(C)[C@H]3CC[C@]12C`, the CC50 was found to be 281 µg/mL (≈ 203 µM).

As to `C/C(C(=O)CC[C@@H](C)CO[C@@H]1O[C@H](CO)[C@@H](O)[C@H](O)[C@H]1O)=C1/C(=O)C[C@H]2[C@@H]3CC=C4C[C@@H](O[C@@H]5O[C@H](CO)[C@H](O[C@@H]6O[C@H](CO)[C@@H](O)[C@H](O[C@@H]7OC[C@@H](O)[C@H](O)[C@H]7O)[C@H]6O[C@@H]6O[C@H](CO)[C@@H](O)[C@H](O)[C@H]6O)[C@H](O)[C@H]5O)[C@H](O)C[C@]4(C)[C@H]3CC[C@]12C`, the CC50 was over 300 µg/mL.

Turning to `C[C@@H]1CC[C@@]2(OC1)O[C@H]1C[C@H]3[C@@H]4CC=C5C[C@@H](O[C@@H]6O[C@H](CO)[C@H](O[C@@H]7O[C@H](CO)[C@@H](O)[C@H](O[C@@H]8OC[C@@H](O)[C@H](O)[C@H]8O)[C@H]7O[C@@H]7O[C@H](CO)[C@@H](O)[C@H](O[C@@H]8O[C@H](CO)[C@@H](O)[C@H](O)[C@H]8O)[C@H]7O)[C@H](O)[C@H]6O)[C@H](O)C[C@]5(C)[C@H]4CC[C@]3(C)[C@@]1(O)[C@@H]2C`, the CC50 came out at 4.4 µg/mL (≈ 3.59 µM).

For the compound `C[C@H]1CO[C@]2(C[C@@H]1O[C@@H]1O[C@H](CO)[C@@H](O)[C@H](O)[C@H]1O)O[C@H]1C[C@H]3[C@@H]4CC=C5C[C@@H](O[C@@H]6O[C@H](CO)[C@H](O[C@@H]7O[C@H](CO)[C@@H](O)[C@H](O[C@@H]8OC[C@@H](O)[C@H](O)[C@H]8O)[C@H]7O[C@@H]7O[C@H](CO)[C@@H](O)[C@H](O[C@@H]8O[C@H](CO)[C@@H](O)[C@H](O)[C@H]8O)[C@H]7O)[C@H](O)[C@H]6O)[C@H](O)C[C@]5(C)[C@H]4CC[C@]3(C)[C@H]1[C@@H]2C`, the CC50 is over 300 µg/mL.

Take `COc1cccc2c1C(=O)c1c(O)c3c(c(O)c1C2=O)C[C@@](O)(C(=O)CO)C[C@@H]3O[C@H]1C[C@H](N)[C@H](O)[C@H](C)O1` [DOXORUBICIN]: the CC50 stood at 2.5 µg/mL (≈ 4.6 µM).
